Compounds with a hit are over-represented: about 1.9% of the library has one in this group of screens.
TAG inh = inhibitors of triacylglycerol accumulation; AID 651582; H9c2 cells, Nile Red lipid (TAG) fluorescence; cells loaded with 200 µM oleic acid; inhibition, % at 12.5 µM; hit rate 0.66% among 230,000;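 active = pattern-corrected inhibition of lipid staining of at least 50% with the nuclear-stain viability signal not falling by more than 50%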;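 note: 0% = DMSO wells and 100% = triacsin C control wells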
CXCR6 block = CXCR6 (human) receptor inhibition. O00574. CHO-K1 PathHunter CXCR6 beta-arrestin, luminescence. inhibition, % at 20 µM. hit rate 0.36% among 360,000. AID 602244; in the data active = inhibition above about 34%, passing the limit was not always enough;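 note: antagonist mode with CXCL16 agonist at 10 nM final; 0% = 10 nM CXCL16 with DMSO and 100% = unstimulated wells without agonist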
APJ agonist = agonists of human APJ apelin receptor; P35414; CHO-K1 APJ PathHunter beta-arrestin, luminescence; 0% DMSO wells, 100% apelin; activation, % at 20 µM; hit rate 0.11% among 330,000; AID 2520;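 active = activation more than six SD over the plate average, tested at 20 µM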;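 note: 0% = DMSO alone and 100% = apelin-13 at 10 nM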
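Test system – PathHunter CHO-K1 APJ (AGTRL-1) beta-arrestin reporter cells · Input – 1000 cells/well · Compound – single test compound dose, 20 µM final, 1% DMSO · Times – compound stimulation 90 min at 25 °C, detection 60 min · Technique – beta-gal luminescence · Read-out basis – APJ–arrestin association signal · Control set – negative DMSO alone, positive Apelin-13 at 10 nM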
CCR6 antagonist = CCR6 (human) receptor antagonism | P51684 | CHO-K1 CCR6 PathHunter beta-arrestin, luminescence, CCL20-stimulated | inhibition, % at 20 µM | hit rate 0.49% among 340,000 | AID 493098;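 active = compounds whose inhibition of the agonist-driven luminescence signal at 20 µM reaches about 50%, limit read from the data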;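 note: cells stimulated with CCL20 at 14 nM final; plate controls were DMSO with CCL20 for no effect and DMSO without agonist for full effect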
Target sequence (P51684 whole entry, looked up): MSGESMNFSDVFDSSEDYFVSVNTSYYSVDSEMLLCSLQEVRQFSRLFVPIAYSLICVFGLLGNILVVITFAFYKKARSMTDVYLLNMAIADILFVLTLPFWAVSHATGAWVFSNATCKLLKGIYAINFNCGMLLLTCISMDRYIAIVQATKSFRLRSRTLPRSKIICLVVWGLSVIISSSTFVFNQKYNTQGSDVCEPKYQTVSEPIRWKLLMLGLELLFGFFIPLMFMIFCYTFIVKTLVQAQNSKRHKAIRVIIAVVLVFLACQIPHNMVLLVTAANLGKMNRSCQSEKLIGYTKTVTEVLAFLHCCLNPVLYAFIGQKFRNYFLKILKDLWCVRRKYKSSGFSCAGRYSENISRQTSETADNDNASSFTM
APJ antag = antagonists of human APJ apelin receptor. inhibition, % at 20 µM. CHO-K1 APJ beta-arrestin complementation, luminescence. P35414. hit rate 0.32% among 330,000. AID 2521;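 active = inhibition above about 40% at 20 µM, limit read from the data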;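 note: cells challenged with 10 nM apelin-13 agonist together with compound; plate controls were apelin-13 plus DMSO wells for no effect and DMSO wells lacking apelin-13 for full effect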
EBI2 block = EBI2 (human) antagonism; hit rate 0.81% among 360,000; inhibition, % at 5 µM; EBI2 beta-arrestin recruitment, luminescence, 7a,25-OHC stimulated; AID 651636; in the data active = inhibition above about 38%;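 note: enzyme fragment complementation signal reports receptor beta-arrestin coupling in cells; 0% = agonist plus DMSO wells and 100% = wells without agonist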
APJ antag conf = confirmation of human APJ apelin receptor antagonists; shares compounds with APJ antag; hit rate 66% among 950; APJ beta-arrestin recruitment, luminescence, antagonist mode; inhibition, % at 20 µM; AID 2766; in the data active = inhibition above about 50%
Active calls of the source: *; nt = no result shown.

SMILES	TAG inh	CXCR6 block	APJ agonist	CCR6 antagonist	APJ antag	EBI2 block	APJ antag conf
CCCCCCN1C[C@H](O)[C@@H](n2cc(C3CC3)nn2)C[C@@H]1c1ccc(OC)cc1	0	3	nt	nt	nt	15	nt
CCOc1ccc(CCNC(=O)c2cccnc2N2CCCC2)cc1OCC	nt	3	-2	-2	58*	-1	52*
COc1ccc(C(=O)CC2(C(=O)O)CCCCC2)cc1	nt	1	2	-8	2	-1	nt
Nc1c(N2CCCC2)c2ccccc2oc1=O	nt	31	-9	55*	71*	28	83*
CC1=C/C(=C(/c2cc(C)c(O)c(Br)c2)c2ccccc2S(=O)(=O)O)C=C(Br)C1=O	nt	43*	-11	64*	46*	16	86*
O=C(CNS(=O)(=O)c1ccc(Cl)c(C(F)(F)F)c1)NC1CCCCCC1	-10	-2	-2	-1	3	-11	nt
CSc1ncccc1C(=O)OCC(=O)c1ccc(S(=O)(=O)N2CCCCC2)cc1	-8	37	-17	34	46*	21	30
CN(C)CC/C=C1/c2ccc(F)cc2Sc2ccc(Cl)cc21	44	-16	-3	7	16	-13	nt
CCn1cc(S(=O)(=O)Nc2cccnc2)cn1	11	-1	6	-3	45*	-5	22
C#CCOc1ccc(/C=C2\SC(=S)N(Cc3cccnc3)C2=O)cc1	nt	9	4	9	10	-11	nt
CCOC(=O)C1=NNC(C(=O)c2ccc(Cl)cc2)C1c1ccccc1 (centres undefined)	nt	9	-11	41	49*	15	75*
O=C1OCC(CO)(CO)N=C1NNc1cc(Cl)ccc1Cl	-25	32	-11	33	70*	2	74*
COc1ccc(C(=O)Nc2ccc(Cl)c(S(=O)(=O)Nc3ccccc3OC)c2)cc1	nt	0	0	21	41*	2	23
O=C1NC[C@@H](CCCCN2C[C@H](Cc3ccc(O)cc3)N(CCc3ccc(O)cc3)C(=O)C2=O)N(CC2CCCCC2)C1=O	nt	0	nt	nt	nt	3	nt
COc1ccc(CNC(=O)c2cc(=O)c3cc(C)cc(C)c3o2)cc1	nt	-2	0	20	0	15	nt
COc1ccc(S(=O)(=O)N2CCOC2CNC(=O)C(=O)NCc2ccccn2)cc1OC (centres undefined)	4	-8	nt	nt	nt	0	nt
C/C(=N\NC(=S)Nc1cccc(C)c1)c1ccccc1	1	33	-6	53*	44*	26	91*
O=C(CSc1nnc(COc2ccc(F)cc2)o1)N1CCCCC1	nt	5	-2	1	14	-3	nt
O=C(c1ccco1)N1CCN(C(=O)C2(S(=O)(=O)c3ccc(Cl)cc3)CC2)CC1	nt	6	2	-3	41*	-1	14
CC(C)[C@@]1(c2ccc(Cl)cc2)ON(c2ccccc2C(F)(F)F)C1=O	nt	nt	-4	nt	-1	nt	nt
CCN1CCC(O)(C#Cc2ccccc2)CC1	nt	-6	1	9	14	11	nt
CSC1=C(C#N)C(c2ccccc2)C(C(C)=O)=C(C)N1 (centres undefined)	5	-12	-3	7	-4	11	nt
CCOC(=O)C1=NNC(C(=O)O)C1c1ccccc1 (centres undefined)	-24	-3	nt	1	nt	1	nt
COc1cc(C(=O)N2CCN(CCCc3ccccc3)CC2)cc(OC)c1OC	-11	-4	-4	-9	-19	-9	nt
COc1ccc(CC(=O)OC(C)C(=O)NCc2ccc3c(c2)OCO3)cc1OC (centres undefined)	25	-10	-1	2	41*	-2	1
COc1ccc(S(=O)(=O)NNc2nc(C)cc(C)n2)cc1Br	1	21	-18	30	54*	7	52*
Cc1ccc(C)c(N/C=C(\C#N)c2nc3ccccc3o2)c1	3	-8	1	3	3	-5	nt
O=C(NC(O)C(=O)c1ccccc1)c1cccs1 (centres undefined)	-4	21	-11	41	48*	-2	25
COC(=O)C1=C(C(=O)OC)[C@@H]2N(Cc3ccccc3)c3ccccc3[C@@]23C[C@@H](C(=O)OC)N(C(=O)COCc2ccccc2)C3=N1	-13	4	2	7	18	2	nt

Screening data as filed in PubChem BioAssay.
